Calls of active or inactive are those of the source. The rule behind the calls is not given here. Bridge positions count the residues as written; N and C are the ends. Square brackets hold non-standard residues; d marks the D form. Peptide text beside a SMILES is read from it. Nle = CCCC[C@H](N)C(=O)O; Nva = CCC[C@H](N)C(=O)O; Abu = CC[C@H](N)C(=O)O

Consider five molecules from ChEMBL document CHEMBL3232963, “Discovery of a potent and selective α3β4 nicotinic acetylcholine receptor antagonist from an α-conotoxin synthetic combinatorial library” (J Med Chem, 2014).

Holding throughout (type): cell-based
Experiment [1] concerns the target T1, Neuronal acetylcholine receptor; alpha3/beta4 (Homo sapiens, UniProt P30926+P32297). Nature of the experiment: Inhibition of human alpha3beta4 nAChR expressed in Xenopus laevis oocytes by two-electrode voltage clamp technique. For orientation: In two-electrode clamp one electrode senses voltage and the other passes current.
The target in experiment [2] is Neuronal acetylcholine receptor subunit alpha-7 (Homo sapiens) (UniProt P36544). Nature of the experiment: Inhibition of alpha7 nAChR (unknown origin) expressed in Xenopus laevis oocytes assessed as inhibition of acetylcholine-evoked current at 10 uM by voltage clamp technique.
The target in experiment [3] is Neuronal acetylcholine receptor; alpha4/beta2 (Rattus norvegicus, UniProt P09483+P12390). The experiment is described as follows: Antagonist activity at rat alpha4beta2 nAChR expressed in HEK293 cells assessed as inhibition of epibatadine-induced effect after 30 mins by fluorescent membrane potential assay. In a few lines:
(§1)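 Stably transfected HEK293 lines (KXα3β4R2, KXα3β2R2, KXα4β2R2; rat subunits) grown in DMEM/10% FBS with G-418, plated 24 h before assay. Cells washed with HBSS, peptide added, then membrane potential blue dye, 30 min at 37 °C. Fluorescence (ex 565/em 530 nm) read up to 60 s after epibatidine to 0.1 μM. IC50 from maximal responses across concentrations; n = 4.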

The target of experiment [4] is T2, Neuronal acetylcholine receptor; alpha3/beta4 (Rattus norvegicus, UniProt P04757+P12392). The experiment is described as follows: Displacement of [3H]epibatadine from rat alpha3beta4 nAChR expressed in HEK293 cells after 2 hrs by betaplate counting analysis. In a few lines: (§2)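 Membranes from HEK293 cells stably expressing α3β4 or α4β2 nAChR, homogenised in 50 mM Tris pH 7.4 and washed by centrifugation. Incubated 2 h at room temperature with peptide and 0.31 nM [3H]epibatidine; filtered on PEI-soaked glass fibre, counted. Nonspecific binding with 0.1 μM unlabeled epibatidine. Ki by Cheng–Prusoff from IC50.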

The target of experiment [5] is Neuronal acetylcholine receptor; alpha3/beta2 (Rattus norvegicus, UniProt P04757+P12390). Nature of the experiment: Antagonist activity at rat alpha3beta2 nAChR expressed in HEK293 cells assessed as inhibition of epibatadine-induced effect after 30 mins by fluorescent membrane potential assay. An outline of the steps:
as §1

For experiment [6], the target named is Neuronal acetylcholine receptor; alpha4/beta2 (Rattus norvegicus) (UniProt P09483+P12390). Nature of the experiment: Displacement of [3H]epibatadine from rat alpha4beta2 nAChR expressed in HEK293 cells up to 10 uM after 2 hrs by betaplate counting analysis. In a few lines:
as §2
(In general: In a radioligand displacement assay an active substance lowers the binding of a labelled ligand.)

Experiment [7] deals with T2, Neuronal acetylcholine receptor; alpha3/beta4. Nature of the experiment: Antagonist activity at rat alpha3beta4 nAChR expressed in HEK293 cells assessed as inhibition of epibatadine-induced effect after 30 mins by fluorescent membrane potential assay. An outline of the steps: as §1
In experiment [8] the target is Neuronal acetylcholine receptor; alpha3/beta4 (Rattus norvegicus) (UniProt P04757+P12392). The experiment is described as follows: Antagonist activity at rat alpha3beta4 nAChR expressed in HEK293 cells assessed as inhibition of epibatadine-induced effect at 10 uM after 30 mins by fluorescent membrane potential assay relative to mecamylamine. In a few lines:
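Rat α3β4 nAChR stably expressed in HEK293 cells; crude, SPE-desalted individual peptides tested at 10 μM in HBSS with membrane potential blue dye, 30 min at 37 °C. Fluorescence change read after epibatidine (0.1 μM). Percent inhibition set against 10 μM mecamylamine taken as 100%.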

The target in experiment [9] is T1, Neuronal acetylcholine receptor; alpha3/beta4. Nature of the experiment: Inhibition of alpha3beta4 nAChR (unknown origin) expressed in Xenopus laevis oocytes assessed as inhibition of acetylcholine-evoked current at 10 uM by voltage clamp technique.
The target is the same in experiment [10]. Nature of the experiment: Inhibition of alpha3beta4 nAChR (unknown origin) expressed in Xenopus laevis oocytes assessed as inhibition of acetylcholine-evoked current by voltage clamp technique. In a few lines:
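Oocytes expressing α3 chimera/β4 nAChR, voltage-clamped at ~22 °C. Concentrations below 1 μM perfused, with 1 s ACh pulses every 1 min; 1 μM and above given as a 5 min static bath. Lowest concentration tested 10 nM. IC50 from a concentration–response curve with top and bottom fixed at 100 and 0; n = 3–5 oocytes per concentration.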

The species named for experiment [11] is Homo sapiens. The experiment is described as follows: Selectivity for alpha3beta4 nAChR (unknown origin) expressed in Xenopus laevis oocytes over alpha3beta2 nAChR (unknown origin) expressed in Xenopus laevis oocytes.
Experiment [12] has as its target Neuronal acetylcholine receptor; alpha3/beta2 (Homo sapiens) (UniProt P17787+P32297). Nature of the experiment: Inhibition of alpha3beta2 nAChR (unknown origin) expressed in Xenopus laevis oocytes assessed as inhibition of acetylcholine-evoked current up to 10 uM by voltage clamp technique.

Neuronal acetylcholine receptor subunit alpha-7 (Homo sapiens), sequence (P36544 whole entry): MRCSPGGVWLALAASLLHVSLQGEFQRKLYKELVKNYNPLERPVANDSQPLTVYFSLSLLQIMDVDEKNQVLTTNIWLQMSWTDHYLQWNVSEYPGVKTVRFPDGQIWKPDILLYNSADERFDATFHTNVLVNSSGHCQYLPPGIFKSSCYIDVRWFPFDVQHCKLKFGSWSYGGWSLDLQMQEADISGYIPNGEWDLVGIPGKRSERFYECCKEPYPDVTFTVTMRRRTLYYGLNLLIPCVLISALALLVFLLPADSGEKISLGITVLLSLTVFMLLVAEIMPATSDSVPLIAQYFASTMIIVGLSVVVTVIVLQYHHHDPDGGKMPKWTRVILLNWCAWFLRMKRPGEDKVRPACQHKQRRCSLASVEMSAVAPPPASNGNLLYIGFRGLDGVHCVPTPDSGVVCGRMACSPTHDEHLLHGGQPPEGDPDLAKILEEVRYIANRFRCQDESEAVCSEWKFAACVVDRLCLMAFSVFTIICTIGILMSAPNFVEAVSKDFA
Neuronal acetylcholine receptor; alpha3/beta2, sequence (P04757 whole entry): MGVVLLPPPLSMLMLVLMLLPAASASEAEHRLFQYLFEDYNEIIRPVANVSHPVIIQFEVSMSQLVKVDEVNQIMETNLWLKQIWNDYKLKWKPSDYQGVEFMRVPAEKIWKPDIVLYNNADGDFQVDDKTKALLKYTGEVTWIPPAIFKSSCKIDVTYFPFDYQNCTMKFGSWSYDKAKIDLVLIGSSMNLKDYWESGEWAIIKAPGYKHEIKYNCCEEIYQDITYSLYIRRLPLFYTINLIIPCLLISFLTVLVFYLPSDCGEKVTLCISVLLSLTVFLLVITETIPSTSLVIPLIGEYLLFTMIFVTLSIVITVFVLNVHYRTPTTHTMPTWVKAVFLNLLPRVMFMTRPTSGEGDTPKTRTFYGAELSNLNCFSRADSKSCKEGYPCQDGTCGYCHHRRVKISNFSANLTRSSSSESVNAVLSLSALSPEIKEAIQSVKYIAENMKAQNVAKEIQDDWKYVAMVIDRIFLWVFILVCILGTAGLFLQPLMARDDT
Neuronal acetylcholine receptor; alpha3/beta2, sequence (P12390 whole entry): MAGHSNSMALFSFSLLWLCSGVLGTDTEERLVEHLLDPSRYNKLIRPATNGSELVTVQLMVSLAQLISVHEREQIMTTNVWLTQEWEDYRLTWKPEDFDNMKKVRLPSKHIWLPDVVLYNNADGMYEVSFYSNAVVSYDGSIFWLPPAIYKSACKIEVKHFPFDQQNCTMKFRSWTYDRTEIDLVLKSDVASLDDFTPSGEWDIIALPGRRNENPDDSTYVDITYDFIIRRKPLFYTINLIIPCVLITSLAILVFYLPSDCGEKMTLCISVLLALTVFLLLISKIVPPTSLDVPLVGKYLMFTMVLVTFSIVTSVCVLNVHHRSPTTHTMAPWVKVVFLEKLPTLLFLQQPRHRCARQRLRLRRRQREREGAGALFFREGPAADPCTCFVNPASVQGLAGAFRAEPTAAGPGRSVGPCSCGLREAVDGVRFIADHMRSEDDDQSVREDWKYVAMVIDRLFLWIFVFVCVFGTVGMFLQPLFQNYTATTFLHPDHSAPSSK
T2 sequence (P04757 whole entry): as the sequence (P04757 whole entry) above
T2 sequence (P12392 whole entry): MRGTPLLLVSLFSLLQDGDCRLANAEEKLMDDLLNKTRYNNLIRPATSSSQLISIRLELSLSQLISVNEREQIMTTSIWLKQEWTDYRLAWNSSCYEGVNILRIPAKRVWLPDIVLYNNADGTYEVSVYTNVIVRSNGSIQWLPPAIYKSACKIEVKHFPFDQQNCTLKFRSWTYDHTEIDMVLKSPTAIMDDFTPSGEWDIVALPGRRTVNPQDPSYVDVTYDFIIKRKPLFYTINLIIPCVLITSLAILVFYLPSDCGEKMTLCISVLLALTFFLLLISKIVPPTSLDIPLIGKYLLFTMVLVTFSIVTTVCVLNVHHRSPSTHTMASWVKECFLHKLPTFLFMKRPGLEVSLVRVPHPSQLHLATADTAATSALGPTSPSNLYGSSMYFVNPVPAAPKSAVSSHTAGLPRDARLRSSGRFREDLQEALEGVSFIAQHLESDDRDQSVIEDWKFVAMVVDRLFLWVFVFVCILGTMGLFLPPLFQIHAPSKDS
Neuronal acetylcholine receptor; alpha4/beta2, sequence (P09483 whole entry): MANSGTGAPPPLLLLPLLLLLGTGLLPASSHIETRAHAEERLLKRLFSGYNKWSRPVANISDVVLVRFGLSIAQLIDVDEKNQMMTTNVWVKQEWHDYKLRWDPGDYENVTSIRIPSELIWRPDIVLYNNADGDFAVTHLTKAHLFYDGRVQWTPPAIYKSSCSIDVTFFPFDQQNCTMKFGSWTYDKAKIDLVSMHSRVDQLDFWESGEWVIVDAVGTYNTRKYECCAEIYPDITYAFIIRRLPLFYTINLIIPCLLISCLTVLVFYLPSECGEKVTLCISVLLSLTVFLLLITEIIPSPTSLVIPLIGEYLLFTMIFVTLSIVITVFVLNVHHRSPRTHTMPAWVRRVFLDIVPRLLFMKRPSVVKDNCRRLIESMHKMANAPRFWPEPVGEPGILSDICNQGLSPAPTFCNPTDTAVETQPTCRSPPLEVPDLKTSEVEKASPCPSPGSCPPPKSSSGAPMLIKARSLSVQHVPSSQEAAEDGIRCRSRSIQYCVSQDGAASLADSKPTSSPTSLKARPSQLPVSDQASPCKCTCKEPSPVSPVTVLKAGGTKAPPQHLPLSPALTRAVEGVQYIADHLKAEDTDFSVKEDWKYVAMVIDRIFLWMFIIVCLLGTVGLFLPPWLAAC
Neuronal acetylcholine receptor; alpha4/beta2, sequence (P12390 whole entry): as the sequence (P12390 whole entry) above
T1 sequence (P30926 whole entry): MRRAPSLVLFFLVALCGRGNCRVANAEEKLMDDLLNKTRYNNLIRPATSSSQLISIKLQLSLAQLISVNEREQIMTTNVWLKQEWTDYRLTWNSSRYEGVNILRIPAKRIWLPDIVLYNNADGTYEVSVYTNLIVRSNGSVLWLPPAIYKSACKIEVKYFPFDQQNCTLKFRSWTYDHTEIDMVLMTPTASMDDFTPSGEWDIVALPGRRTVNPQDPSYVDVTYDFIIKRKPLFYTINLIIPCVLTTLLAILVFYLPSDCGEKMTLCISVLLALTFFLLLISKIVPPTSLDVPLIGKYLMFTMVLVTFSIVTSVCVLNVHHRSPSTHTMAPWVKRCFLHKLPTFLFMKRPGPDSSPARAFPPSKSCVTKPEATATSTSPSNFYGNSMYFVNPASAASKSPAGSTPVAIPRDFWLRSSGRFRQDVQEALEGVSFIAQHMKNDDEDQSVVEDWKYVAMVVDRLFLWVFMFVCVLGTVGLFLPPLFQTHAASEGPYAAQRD
T1 sequence (P32297 whole entry): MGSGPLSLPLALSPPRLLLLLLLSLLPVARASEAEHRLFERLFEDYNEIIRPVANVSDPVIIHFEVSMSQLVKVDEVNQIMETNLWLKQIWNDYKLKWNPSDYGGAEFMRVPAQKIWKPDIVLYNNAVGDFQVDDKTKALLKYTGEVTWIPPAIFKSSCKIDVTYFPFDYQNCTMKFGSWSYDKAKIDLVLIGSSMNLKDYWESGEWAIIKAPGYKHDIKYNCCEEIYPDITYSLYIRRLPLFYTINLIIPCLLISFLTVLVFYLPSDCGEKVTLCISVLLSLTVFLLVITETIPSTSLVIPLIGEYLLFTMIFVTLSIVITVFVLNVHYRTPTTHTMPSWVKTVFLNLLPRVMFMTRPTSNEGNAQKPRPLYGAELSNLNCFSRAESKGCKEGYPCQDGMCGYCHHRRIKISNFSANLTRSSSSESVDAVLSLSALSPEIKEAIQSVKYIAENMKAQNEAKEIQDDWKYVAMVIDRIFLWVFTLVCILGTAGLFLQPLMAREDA

As usually defined, the IC50 is the concentration needed to halve the response being measured. Turning to `CC[C@H](C)[C@@H]1NC(=O)[C@H](Cc2cnc[nH]2)NC(=O)[C@H](CCC(N)=O)NC(=O)[C@H](CC(N)=O)NC(=O)[C@H](CC(N)=O)NC(=O)CNC(=O)[C@H](C)NC(=O)[C@@H]2CSSC[C@H](NC(=O)CN)C(=O)N[C@@H](CSSC[C@@H](C(=O)O)NC1=O)C(=O)N[C@@H](CO)C(=O)N[C@@H](Cc1cnc[nH]1)C(=O)N1CCC[C@H]1C(=O)N[C@@H](C)C(=O)N2`, in [1], the IC50 amounted to 0.755 µM.

As a reminder, the inhibition is the drop in the measured response relative to a control, in per cent. One may read the Ki as a measure of affinity in units of concentration, obtained from inhibition or displacement. A high value points to lower affinity. Turning to `CCCC[C@@H]1NC(=O)[C@H](CO)NC(=O)[C@@H]2CSSC[C@@H](C(=O)O)NC(=O)[C@H](Cc3ccc(O)cc3)NC(=O)[C@H](CCC)NC(=O)[C@H](CC)NC(=O)[C@H](Cc3ccccc3)NC(=O)[C@H](CSSC[C@H](NC(=O)CN)C(=O)N2)NC(=O)[C@@H]2CCCN2C(=O)[C@@H]2CCCN2C1=O` (H-GCCS[Nle]PPCF[Abu][Nva]YC-OH; disulfide 2-8, 3-13), in experiment [2], the inhibition entry was “inactive”. The half-maximal inhibitory concentration (IC50) was more than 10 µM in experiment [3], more than 10 µM in experiment [5] and 0.345 µM in experiment [7]. Moreover, in experiment [4], the affinity, expressed as Ki, was 1.11 µM. Further, the outcome in [6] was inactive. Besides, the inhibition in [8] is 96.4%.

In the case of `CCC[C@@H]1NC(=O)[C@H](CC)NC(=O)[C@H](Cc2ccccc2)NC(=O)[C@@H]2CSSC[C@H](NC(=O)CN)C(=O)N[C@@H](CSSC[C@@H](C(=O)O)NC(=O)[C@H](Cc3ccc(O)cc3)NC1=O)C(=O)N[C@@H](CO)C(=O)N[C@@H](Cc1cnc[nH]1)C(=O)N1CCC[C@H]1C(=O)N[C@@H](CC)C(=O)N2` (H-GCCSHP[Abu]CF[Abu][Nva]YC-OH; disulfide 2-8, 3-13), the inhibition entry in experiment [2] and in experiment [12] was “inactive” each time. Further, the inhibition was 75% in experiment [9], “Dose-dependent effect” in experiment [10] and 109% in [8]. The 50% inhibitory concentration (IC50) is more than 10 µM in experiment [3], more than 10 µM in experiment [5] and 0.183 µM in experiment [7]. This molecule registered an inhibition constant Ki in experiment [4] of 0.27 µM. Moreover, the Selectivity ratio in experiment [11] was more than 1000. The outcome in experiment [6] was inactive.

As to `CCCC[C@@H]1NC(=O)[C@H](CO)NC(=O)[C@@H]2CSSC[C@@H](C(=O)O)NC(=O)[C@H](Cc3ccc(O)cc3)NC(=O)[C@H](CCC)NC(=O)[C@H](CC)NC(=O)[C@H](Cc3ccccc3)NC(=O)[C@H](CSSC[C@H](NC(=O)CN)C(=O)N2)NC(=O)[C@H](CC)NC(=O)[C@@H]2CCCN2C1=O` (H-GCCS[Nle]P[Abu]CF[Abu][Nva]YC-OH; disulfide 2-8, 3-13), the inhibition result in experiment [2] is “inactive”. The results for the half-maximal inhibitory concentration (IC50) in [3], in [5] and in [7] were more than 10 µM, more than 10 µM and 0.32 µM, respectively. In [4], this molecule registered a Ki of 0.98 µM. The outcome in experiment [6] was inactive. Also, the inhibition in experiment [8] is 104%.

With `CCC[C@@H]1NC(=O)[C@H](CC)NC(=O)[C@H](Cc2ccccc2)NC(=O)[C@@H]2CSSC[C@H](NC(=O)CN)C(=O)N[C@@H](CSSC[C@@H](C(=O)O)NC(=O)[C@H](Cc3ccc(O)cc3)NC1=O)C(=O)N[C@@H](CO)C(=O)N[C@@H](Cc1cnc[nH]1)C(=O)N1CCC[C@H]1C(=O)N1CCC[C@H]1C(=O)N2` (H-GCCSHPPCF[Abu][Nva]YC-OH; disulfide 2-8, 3-13), the inhibition in experiment [2] came to 49.8%; in experiment [8] it was 92.6%. Besides, the IC50 is more than 10 µM in [3], more than 10 µM in experiment [5] and 0.298 µM in experiment [7]. In [4], this molecule yielded a Ki of 0.794 µM. In experiment [6], the outcome was inactive.
